Assay results reported in ChEMBL document CHEMBL3808325, “Discovery and Optimization of Macrocyclic Quinoxaline-pyrrolo-dihydropiperidinones as Potent Pim-1/2 Kinase Inhibitors” (ACS Med Chem Lett, 2016).
pIC50: −log10 of the molar value.

Tests used:
Mus musculus [1] = assay: Toxicity in human KMS-12-BM cells xenografted SCID-beige mouse assessed as effect on body weight at 10 to 100 mg/kg, po qd; type: organism-based; details: in vivo
Summary of the method: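 Tolerability followed in KMS-12-BM xenograft mice given oral doses once daily at 10, 25, 50 or 100 mg/kg over a 16-day efficacy study. Body weight monitored throughout.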

[2] = biological target: Mitogen-activated protein kinase 15 (Homo sapiens) (UniProt Q8TD08); assay: Inhibition of human MAPK15 assessed as remaining enzyme activity at 1 uM by KINOMEscan assay
Mitogen-activated protein kinase 15 (Homo sapiens), sequence (Q8TD08 whole entry): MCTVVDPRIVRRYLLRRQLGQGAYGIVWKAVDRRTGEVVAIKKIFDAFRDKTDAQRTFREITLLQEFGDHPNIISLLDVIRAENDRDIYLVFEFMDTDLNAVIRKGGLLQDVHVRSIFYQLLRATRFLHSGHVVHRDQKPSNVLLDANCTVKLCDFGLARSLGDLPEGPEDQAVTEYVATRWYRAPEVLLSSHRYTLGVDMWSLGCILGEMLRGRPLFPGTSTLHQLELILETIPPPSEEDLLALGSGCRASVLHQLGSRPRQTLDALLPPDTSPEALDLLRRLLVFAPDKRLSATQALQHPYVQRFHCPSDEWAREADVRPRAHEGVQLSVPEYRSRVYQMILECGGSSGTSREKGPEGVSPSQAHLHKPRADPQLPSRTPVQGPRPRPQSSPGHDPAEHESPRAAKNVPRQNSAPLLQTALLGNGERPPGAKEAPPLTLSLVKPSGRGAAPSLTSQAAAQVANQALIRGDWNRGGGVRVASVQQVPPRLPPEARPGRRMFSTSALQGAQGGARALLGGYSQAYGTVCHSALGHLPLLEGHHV
Summary of the method: (§1)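 scanMAX KINOMEscan panel of 392 nonmutant kinases, compound tested at 1 μM. Result expressed as percent of control (POC). S(10) and S(1) scores are the fraction of kinases with POC below 10% and below 1%.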

[3] = Drug metabolism in human liver microsomes assessed as compound turnover at 1 uM incubated for 30 mins; type: ADME; details: read-out: Drug metabolism
[4] = biological target: T1, Serine/threonine-protein kinase pim-2 (Homo sapiens, UniProt Q9P1W9); assay: Inhibition of human PIM2 assessed as remaining enzyme activity at 1 uM by KINOMEscan assay
Summary of the method: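 Profiled at 1 μM compound across a scanMAX KINOMEscan panel of 392 nonmutant kinases. Activity is reported as percent-of-control (POC). Panel-wide S(10) and S(1) selectivity scores are the fraction of kinases with POC below 10% and below 1%.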
Target sequence in this assay (Q9P1W9 whole entry, looked up): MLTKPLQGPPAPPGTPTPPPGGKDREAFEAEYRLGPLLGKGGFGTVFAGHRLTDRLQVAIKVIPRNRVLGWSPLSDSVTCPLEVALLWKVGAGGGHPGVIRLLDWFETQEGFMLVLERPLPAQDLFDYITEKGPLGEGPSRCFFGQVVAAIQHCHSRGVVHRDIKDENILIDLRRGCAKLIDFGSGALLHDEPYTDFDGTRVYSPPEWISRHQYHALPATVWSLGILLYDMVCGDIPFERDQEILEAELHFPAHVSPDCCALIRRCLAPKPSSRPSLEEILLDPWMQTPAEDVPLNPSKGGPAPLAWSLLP

Mus musculus [5] = assay: In vivo inhibition of Pim1/2-mediated BAD protein phosphorylation at Ser-112 in human KMS-12-BM cells xenografted in SCID-beige mouse assessed as pBAD level at 50 mg/kg, po administered as single dose measured after 6 hrs by meso scale discovery assay; type: functional; set-up: scale not given: the % may be the effect or the level left
Summary of the method: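 KMS-12-BM xenograft mice given a single oral dose of 25, 50 or 100 mg/kg. Tumor Ser-112 pBAD measured at time points through 16 h postdose. EC50 obtained by fitting all individual total plasma concentration–pBAD response data. Unbound value derived from mouse plasma fraction unbound.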

[6] = biological target: Homeodomain-interacting protein kinase 2 (Homo sapiens) (UniProt Q9H2X6); assay: Inhibition of human HIPK2 assessed as remaining enzyme activity at 1 uM by KINOMEscan assay; summary of the method: as §1
Homeodomain-interacting protein kinase 2 (Homo sapiens), sequence (Q9H2X6 whole entry, looked up): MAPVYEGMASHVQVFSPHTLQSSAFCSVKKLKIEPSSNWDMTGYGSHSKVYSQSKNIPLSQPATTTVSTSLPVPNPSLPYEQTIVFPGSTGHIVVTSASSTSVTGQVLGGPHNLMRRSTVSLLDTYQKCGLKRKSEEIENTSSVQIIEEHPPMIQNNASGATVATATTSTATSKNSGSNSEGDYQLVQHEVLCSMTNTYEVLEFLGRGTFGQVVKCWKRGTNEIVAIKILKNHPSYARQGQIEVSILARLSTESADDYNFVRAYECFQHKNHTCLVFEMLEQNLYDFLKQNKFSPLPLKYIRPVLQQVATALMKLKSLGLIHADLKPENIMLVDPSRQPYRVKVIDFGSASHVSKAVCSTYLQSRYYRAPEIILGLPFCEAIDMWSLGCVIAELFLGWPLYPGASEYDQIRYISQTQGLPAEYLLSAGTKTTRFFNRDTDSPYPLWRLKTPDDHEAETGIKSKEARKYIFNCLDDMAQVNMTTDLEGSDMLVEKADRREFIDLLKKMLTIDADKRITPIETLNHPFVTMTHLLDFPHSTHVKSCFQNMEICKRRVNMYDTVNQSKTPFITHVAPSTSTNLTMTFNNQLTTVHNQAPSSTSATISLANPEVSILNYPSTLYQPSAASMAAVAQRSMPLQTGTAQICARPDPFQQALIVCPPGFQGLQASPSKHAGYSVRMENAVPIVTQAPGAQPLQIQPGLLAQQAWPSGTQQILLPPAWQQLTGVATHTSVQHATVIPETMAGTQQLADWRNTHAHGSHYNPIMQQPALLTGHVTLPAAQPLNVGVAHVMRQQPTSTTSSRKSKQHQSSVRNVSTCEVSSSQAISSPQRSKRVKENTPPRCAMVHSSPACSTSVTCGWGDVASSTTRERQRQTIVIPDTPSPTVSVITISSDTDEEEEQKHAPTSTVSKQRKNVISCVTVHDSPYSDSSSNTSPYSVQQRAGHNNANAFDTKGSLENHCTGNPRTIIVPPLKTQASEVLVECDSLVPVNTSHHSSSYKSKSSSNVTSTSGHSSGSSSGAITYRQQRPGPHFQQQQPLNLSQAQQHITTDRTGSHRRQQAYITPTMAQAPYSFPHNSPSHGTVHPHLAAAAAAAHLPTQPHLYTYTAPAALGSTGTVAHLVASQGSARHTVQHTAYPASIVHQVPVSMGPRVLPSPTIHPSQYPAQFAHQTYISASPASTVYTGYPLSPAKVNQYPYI

[7] = biological target: T1, Serine/threonine-protein kinase pim-2; assay: Inhibition of human full-length Pim2 expressed in Escherichia coli assessed as phosphorylation of biotinylated BAD peptide at Ser 112 preincubated for 30 mins followed by substrate addition measured after 1 hr by HTRF assay
Summary of the method: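 Cell-free kinase assay using recombinant Pim-1 or Pim-2. Read-out is phosphorylation of a short BAD peptide sequence spanning Ser-112.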
Target sequence in this assay (Q9P1W9 whole entry): as the sequence (Q9P1W9 whole entry, looked up) above

[8] = biological target: Myosin light chain kinase family member 4 (Homo sapiens) (UniProt Q86YV6); assay: Inhibition of human MYLK4 assessed as remaining enzyme activity at 1 uM by KINOMEscan assay; summary of the method: as §1
Myosin light chain kinase family member 4 (Homo sapiens), sequence (Q86YV6 whole entry): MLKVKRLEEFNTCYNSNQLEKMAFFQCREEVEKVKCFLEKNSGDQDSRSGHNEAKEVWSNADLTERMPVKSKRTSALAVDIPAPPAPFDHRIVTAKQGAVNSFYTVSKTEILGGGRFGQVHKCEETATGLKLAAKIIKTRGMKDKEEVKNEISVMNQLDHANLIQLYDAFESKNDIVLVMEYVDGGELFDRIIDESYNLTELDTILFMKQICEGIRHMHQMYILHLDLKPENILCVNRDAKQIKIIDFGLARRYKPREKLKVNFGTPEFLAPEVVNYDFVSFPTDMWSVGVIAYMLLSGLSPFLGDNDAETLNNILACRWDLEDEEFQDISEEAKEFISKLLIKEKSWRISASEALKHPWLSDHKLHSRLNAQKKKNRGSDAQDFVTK

[9] = Volume of distribution at steady state in Sprague-Dawley rat at 2 mg/kg, iv; type: ADME, organism-based; details: in vivo, read-out: Vdss
Summary of the method: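 Pharmacokinetics in male Sprague–Dawley rats. Clearance also expressed as a percentage of liver blood flow. Oral bioavailability determined.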

[10] = Protein binding in rat assessed as as fraction unbound at 5 uM by rapid equilibrium dialysis method; type: ADME; details: plasma
[11] = biological target: Serine/threonine-protein kinase haspin (Homo sapiens) (UniProt Q8TF76); assay: Inhibition of human haspin assessed as remaining enzyme activity at 1 uM by KINOMEscan assay; summary of the method: as §1
Serine/threonine-protein kinase haspin (Homo sapiens), sequence (Q8TF76 whole entry): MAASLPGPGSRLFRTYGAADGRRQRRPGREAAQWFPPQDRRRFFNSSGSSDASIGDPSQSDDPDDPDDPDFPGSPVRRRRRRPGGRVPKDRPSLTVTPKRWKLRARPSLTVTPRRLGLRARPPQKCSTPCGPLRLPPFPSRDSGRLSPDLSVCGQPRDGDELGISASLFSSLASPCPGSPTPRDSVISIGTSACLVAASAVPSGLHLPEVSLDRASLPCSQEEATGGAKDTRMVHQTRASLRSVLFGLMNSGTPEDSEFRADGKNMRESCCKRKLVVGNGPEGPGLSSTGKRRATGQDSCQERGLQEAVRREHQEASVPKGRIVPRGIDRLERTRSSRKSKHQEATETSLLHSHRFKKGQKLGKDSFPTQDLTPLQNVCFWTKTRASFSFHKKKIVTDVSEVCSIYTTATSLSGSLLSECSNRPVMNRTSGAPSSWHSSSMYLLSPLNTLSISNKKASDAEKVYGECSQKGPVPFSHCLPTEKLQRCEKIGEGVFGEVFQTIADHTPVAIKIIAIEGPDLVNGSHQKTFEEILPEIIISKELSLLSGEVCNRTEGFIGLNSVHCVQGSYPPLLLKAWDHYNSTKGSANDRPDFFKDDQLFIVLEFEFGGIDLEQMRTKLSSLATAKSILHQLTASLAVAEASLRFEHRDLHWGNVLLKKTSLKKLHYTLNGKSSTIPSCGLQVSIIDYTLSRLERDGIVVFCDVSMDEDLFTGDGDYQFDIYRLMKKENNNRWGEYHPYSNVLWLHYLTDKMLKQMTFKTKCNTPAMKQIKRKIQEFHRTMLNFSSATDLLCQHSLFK

[12] = biological target: Dual specificity tyrosine-phosphorylation-regulated kinase 1A (Homo sapiens) (UniProt Q13627); assay: Inhibition of human DYRK1A assessed as remaining enzyme activity at 1 uM by KINOMEscan assay; summary of the method: as §1
[13] = biological target: Dual specificity protein kinase CLK2 (Homo sapiens) (UniProt P49760); assay: Inhibition of human CLK2 assessed as remaining enzyme activity at 1 uM by KINOMEscan assay; summary of the method: as §1
Dual specificity protein kinase CLK2 (Homo sapiens), sequence (P49760 whole entry, looked up): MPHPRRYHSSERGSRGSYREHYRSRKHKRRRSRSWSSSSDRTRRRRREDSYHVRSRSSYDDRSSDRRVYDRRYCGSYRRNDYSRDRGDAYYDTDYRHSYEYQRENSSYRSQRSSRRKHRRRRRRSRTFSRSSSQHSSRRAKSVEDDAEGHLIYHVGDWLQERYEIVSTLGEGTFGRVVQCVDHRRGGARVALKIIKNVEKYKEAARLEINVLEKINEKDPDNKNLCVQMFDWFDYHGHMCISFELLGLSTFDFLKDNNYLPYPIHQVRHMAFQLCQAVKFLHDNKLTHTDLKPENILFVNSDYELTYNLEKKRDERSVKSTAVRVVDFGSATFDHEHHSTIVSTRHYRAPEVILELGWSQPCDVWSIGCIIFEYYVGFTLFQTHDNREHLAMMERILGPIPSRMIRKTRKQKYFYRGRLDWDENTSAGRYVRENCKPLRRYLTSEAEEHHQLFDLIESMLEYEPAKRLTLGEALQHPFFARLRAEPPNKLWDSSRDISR

[14] = Cytotoxicity against human KMS-12-BM cells after 72 hrs by cell titer-glo luminescence assay; type: functional, cell-based
[15] = Antitumor activity against human KMS-12-BM cells xenografted in SCID-beige mouse at 100 mg/kg, po qd relative to vehicle control; type: functional; details: read-out: TGI
Summary of the method: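 Mouse KMS-12-BM xenograft efficacy study running 16 days. Oral dosing once daily at 10, 25, 50 or 100 mg/kg. Tumor volume compared with vehicle-treated controls.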

[16] = Drug metabolism in rat liver microsomes assessed as compound turnover at 1 uM incubated for 30 mins; type: ADME; details: read-out: Drug metabolism
[17] = biological target: Serine/threonine-protein kinase pim-1 (Homo sapiens, UniProt P11309); assay: Inhibition of human full-length Pim1 expressed in Escherichia coli assessed as phosphorylation of biotinylated BAD peptide at Ser-112 preincubated for 30 mins followed by substrate addition measured after 1 hr by HTRF assay
Serine/threonine-protein kinase pim-1, sequence (P11309 whole entry): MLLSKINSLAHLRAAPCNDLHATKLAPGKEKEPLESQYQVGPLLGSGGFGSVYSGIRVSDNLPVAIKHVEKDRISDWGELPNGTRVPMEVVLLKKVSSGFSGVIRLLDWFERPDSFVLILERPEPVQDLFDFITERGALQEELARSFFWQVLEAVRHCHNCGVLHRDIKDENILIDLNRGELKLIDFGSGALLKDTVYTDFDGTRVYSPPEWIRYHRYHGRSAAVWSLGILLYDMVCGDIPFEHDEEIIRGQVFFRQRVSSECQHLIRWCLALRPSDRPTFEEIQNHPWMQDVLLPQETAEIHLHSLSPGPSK

Cc1nc2cccc3c2nc1N[C@H](C)/C=C\C[C@H]1CNC(=O)c2cc-3[nH]c21
Activity (Mus musculus [1]): Non-toxic | Activity [2]: < 10% | metabolised at 0.5 h, 1 µM [3]: 24% | Activity [4]: < 10% | Activity (Mus musculus [5]): 60% | Activity [6]: < 10% | pIC50 [7]: 9.30 | Activity [8]: < 10% | Vd [9]: 1.5 L/kg | fraction unbound at 5 µM [10]: 0.007 | Activity [11]: < 10% | Activity [12]: < 10% | Activity [13]: < 10% | pIC50 [14]: 6.82 | inhibition in vivo at 100 mg/kg [15]: 100% | metabolised at 0.5 h, 1 µM [16]: 39% | pIC50 [17]: 9.52
